The test system of assay [1] is Nucleic Acid. Description: Binding affinity to Escherichia coli supercoiled pUC19 DNA assessed as intercalation at 0.2 to 5 uM by agarose gel electrophoresis in presence of human DNA topoisomerase 1. The assay is classed as nucleic-acid assay. Put shortly: (§1)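 Supercoiled pUC19 plasmid was incubated with or without compound across the stated µM range, then relaxed with human topoisomerase I. Reactions were stopped with SDS and proteinase K. Samples were run on a 1% agarose gel in TBE for 2 h at 120 V and post-stained with ethidium bromide. Supercoiled, relaxed and nicked bands were scored under UV.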

Assay [2] addresses DNA topoisomerase 2-alpha (Homo sapiens) (UniProt P11388). Description: Inhibition of DNA topoisomerase 2 (unknown origin)-mediated DNA cleavage assessed as linear band at 50 uM by agarose gel electrophoresis. Put shortly:
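Topoisomerase II DNA cleavage assay was run per an earlier method, with etoposide as the Topo II poison positive control. Compounds came from 10 mM DMSO stocks freshly diluted in aqueous buffer.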

Assay [3] deals with T1, DNA topoisomerase 1 (Homo sapiens) (UniProt P11387).
T1 sequence (whole entry): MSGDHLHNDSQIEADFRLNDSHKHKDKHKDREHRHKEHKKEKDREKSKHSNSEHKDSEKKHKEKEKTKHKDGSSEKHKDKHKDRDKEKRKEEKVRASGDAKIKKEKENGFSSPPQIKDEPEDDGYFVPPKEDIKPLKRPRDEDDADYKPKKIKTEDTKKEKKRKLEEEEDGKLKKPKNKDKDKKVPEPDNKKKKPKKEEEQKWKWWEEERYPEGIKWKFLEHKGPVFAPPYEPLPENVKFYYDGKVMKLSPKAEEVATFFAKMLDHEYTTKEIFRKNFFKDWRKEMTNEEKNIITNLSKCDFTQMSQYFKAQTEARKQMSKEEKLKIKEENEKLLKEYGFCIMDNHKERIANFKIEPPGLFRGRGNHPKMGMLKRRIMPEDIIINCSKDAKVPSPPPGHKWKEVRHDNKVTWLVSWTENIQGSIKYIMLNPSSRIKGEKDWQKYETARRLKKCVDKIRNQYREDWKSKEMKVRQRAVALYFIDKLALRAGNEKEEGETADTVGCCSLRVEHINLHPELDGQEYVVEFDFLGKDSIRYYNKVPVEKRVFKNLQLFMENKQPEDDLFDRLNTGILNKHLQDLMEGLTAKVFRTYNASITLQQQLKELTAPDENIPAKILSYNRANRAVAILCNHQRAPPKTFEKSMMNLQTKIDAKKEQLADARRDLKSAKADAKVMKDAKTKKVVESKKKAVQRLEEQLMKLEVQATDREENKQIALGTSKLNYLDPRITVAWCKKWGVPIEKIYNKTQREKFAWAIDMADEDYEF
Description: Inhibition of human topoisomerase 1-mediated DNA cleavage assessed as accumulation of nicked DNA at 1 to 50 uM by agarose gel electrophoresis. Put shortly: as §1

A short description of assay [4]: Binding affinity to DNA (unknown origin) assessed as inhibition of DNase1-mediated cleavage at 2 to 5 uM by DNase1 footprinting assay. Put shortly:
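DNase I footprinting run essentially per an earlier protocol. Gels were exposed to a storage screen at room temperature and then scanned. Compounds were made as 10 mM DMSO stocks and freshly diluted into aqueous buffer.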

Assay [5] concerns DNA. In words: Binding affinity to calf thymus DNA at 50 uM by circular dichroism spectra analysis. As to conditions: Bos taurus. The assay is classed as nucleic-acid assay. Put shortly:
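Drug (50 µM) was incubated in BPE buffer with or without CT-DNA at 0.1–100 µM. CD spectra were recorded from 480 to 230 nm in a 10 mm quartz cell at 20 °C under Peltier control.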
A general note: Circular dichroism is widely used to follow secondary structure.

Assay [6] has as its system DNA. In words: Binding affinity to calf thymus DNA assessed as hypochromic effect at 20 uM by UV-Visible spectroscopy relative to control. As to conditions: Bos taurus. Format: nucleic-acid assay. Put shortly: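 Compound (20 µM) in BPE buffer pH 7.1 was titrated with CT-DNA, 10–100 µM in 10 µM steps and then to 200 µM in 20 µM steps (base pairs). Spectra were recorded from 230–530 nm in a 10 mm quartz cuvette, referenced against a cuvette holding the same DNA concentration.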

In assay [7] the test system is DNA. Description: Binding affinity to calf thymus DNA assessed as change in melting temperature at 1 drug/DNA ratio by spectrophotometry. The assay is classed as nucleic-acid assay. As to conditions: Bos taurus. Put shortly: (§2)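 CT-DNA (20 µM) was dialyzed and incubated alone or with compound at drug/base-pair ratio R 0.25–1 in BPE buffer (6 mM Na2HPO4, 2 mM NaH2PO4, 1 mM EDTA, pH 7.1). A260 was read every min from 20–100 °C at 1 °C/min against a compound-matched reference. Tm was taken from the first-derivative midpoint, and ΔTm = Tm(drug+DNA) − Tm(DNA alone).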

The subject of assay [8] is DNA. In words: Binding affinity to calf thymus DNA assessed as change in melting temperature at 0.5 drug/DNA ratio by spectrophotometry. The assay is classed as nucleic-acid assay. Conditions: Bos taurus. Put shortly:
as §2

Assay [9] in a line: Cytotoxicity against human H460 cells after 72 hrs by MTT assay. Format: functional, cell-based, NCI-H460. As to conditions: Homo sapiens, NCI-H460, 72 h. Put shortly: (§3)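 HCT 116 and H 460 were seeded at 3×10^4 cells/mL and MCF-7 at 5×10^4 cells/mL in DMEM with 10% FBS, 2 mM glutamine and antibiotics, at 37 °C in 5% CO2. Compounds were added after 24 h (DMSO <1%). After 72 h, MTT absorbance was read at 570 nm. Runs were technical quadruplicates with ≥2 biological replicates, and IC50 was obtained by linear interpolation around 50% growth.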

The test system of assay [10] is DNA. In words: Binding affinity to calf thymus DNA assessed as change in melting temperature at 0.25 drug/DNA ratio by spectrophotometry. Format: nucleic-acid assay. Conditions: Bos taurus. Put shortly:
as §2

Assay [11] relates to MCF7. In words: Cytotoxicity against human MCF7 cells after 72 hrs by MTT assay. The assay is classed as functional, cell-based. As to conditions: Homo sapiens, MCF7, 72 h. Put shortly:
as §3

For assay [12], the system named is HCT-116. Description: Cytotoxicity against human HCT116 cells after 72 hrs by MTT assay. Format: functional, cell-based. As to conditions: Homo sapiens, HCT-116, 72 h. Put shortly: as §3
In general terms: Formazan colour is commonly taken as a measure of viable cells.

The target in assay [13] is DNA topoisomerase 2-alpha (Homo sapiens) (UniProt P11388). As to conditions: 20 to 50 uM.
DNA topoisomerase 2-alpha (Homo sapiens), sequence (P11388 whole entry): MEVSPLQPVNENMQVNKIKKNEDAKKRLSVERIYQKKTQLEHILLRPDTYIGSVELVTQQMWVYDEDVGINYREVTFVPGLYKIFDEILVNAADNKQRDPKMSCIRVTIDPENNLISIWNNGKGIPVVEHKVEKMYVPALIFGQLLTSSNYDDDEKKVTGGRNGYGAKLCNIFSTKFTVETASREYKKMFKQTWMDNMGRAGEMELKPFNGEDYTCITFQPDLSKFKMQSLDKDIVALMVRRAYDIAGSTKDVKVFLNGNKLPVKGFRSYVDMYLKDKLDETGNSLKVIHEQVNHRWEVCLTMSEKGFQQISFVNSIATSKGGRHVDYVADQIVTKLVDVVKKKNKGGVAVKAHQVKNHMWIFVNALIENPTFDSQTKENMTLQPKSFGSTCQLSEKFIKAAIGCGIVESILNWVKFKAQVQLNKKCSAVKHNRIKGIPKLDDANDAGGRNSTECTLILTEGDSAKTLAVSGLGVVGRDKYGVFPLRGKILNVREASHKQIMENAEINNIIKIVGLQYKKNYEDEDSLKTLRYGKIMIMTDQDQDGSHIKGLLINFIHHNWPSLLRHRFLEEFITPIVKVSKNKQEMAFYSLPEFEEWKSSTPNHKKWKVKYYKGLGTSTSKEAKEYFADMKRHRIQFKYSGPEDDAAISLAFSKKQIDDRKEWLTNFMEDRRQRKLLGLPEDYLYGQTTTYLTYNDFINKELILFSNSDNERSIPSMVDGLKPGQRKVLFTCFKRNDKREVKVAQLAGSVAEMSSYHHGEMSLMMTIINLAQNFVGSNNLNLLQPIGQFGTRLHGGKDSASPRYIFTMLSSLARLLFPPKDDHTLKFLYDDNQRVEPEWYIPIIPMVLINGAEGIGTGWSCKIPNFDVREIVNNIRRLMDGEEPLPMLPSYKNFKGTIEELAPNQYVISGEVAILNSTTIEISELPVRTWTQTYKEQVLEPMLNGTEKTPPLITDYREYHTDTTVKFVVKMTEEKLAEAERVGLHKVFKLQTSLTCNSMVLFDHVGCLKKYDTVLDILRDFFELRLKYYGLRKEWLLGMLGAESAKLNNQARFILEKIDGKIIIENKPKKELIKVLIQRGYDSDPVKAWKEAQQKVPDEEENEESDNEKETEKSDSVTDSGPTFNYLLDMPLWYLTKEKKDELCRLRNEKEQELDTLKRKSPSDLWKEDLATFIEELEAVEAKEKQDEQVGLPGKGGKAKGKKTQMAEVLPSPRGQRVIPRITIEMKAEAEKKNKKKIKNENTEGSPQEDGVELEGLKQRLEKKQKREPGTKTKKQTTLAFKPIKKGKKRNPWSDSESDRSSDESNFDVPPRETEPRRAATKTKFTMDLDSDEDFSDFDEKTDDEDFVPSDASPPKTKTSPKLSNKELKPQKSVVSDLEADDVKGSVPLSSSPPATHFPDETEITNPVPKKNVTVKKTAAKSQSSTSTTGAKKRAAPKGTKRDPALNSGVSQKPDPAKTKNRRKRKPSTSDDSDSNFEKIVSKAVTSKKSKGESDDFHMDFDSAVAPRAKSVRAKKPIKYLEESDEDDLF

Activity calls are given as the source filed them. The calls are words filed in the database; no cut-off is given here.

For `C[N+](C)(C)c1ccc2[nH]c(=O)c3sc4ccccc4c3c2c1`, the outcome in assay [1] and in [4] was Active. Also, the “Topo II DNA cleavage inhibition (active/not active)” value in assay [2] was “inactive”. Also, the inhibition entry in assay [3] was “inactive”. In addition, the result in assay [5] was inactive. Moreover, the Activity in assay [6] is 49%. Besides, the ΔTm (usually the change in melting temperature against a reference sample) in [7] is 16.9 °C; in assay [8] it was 12.8 °C; in assay [10] it was 10 °C. The IC50 (in general, the midpoint of a concentration-inhibition curve) in assay [9] is over 100 µM; in assay [11], 50 µM; in assay [12] it was over 100 µM.
For `COc1cc([C@@H]2c3cc4c(cc3[C@@H](O[C@@H]3O[C@@H]5CO[C@@H](C)O[C@H]5[C@H](O)[C@H]3O)[C@H]3COC(=O)[C@H]23)OCO4)cc(OC)c1O`, in assay [13], the inhibition entry was “Active”.
